# Compounds with a hit are over-represented: about 2.6% of the library has one in this group of screens.
# CASP6 VEID inh = caspase-6 (human) enzyme inhibition; purified caspase-6, Z-VEID-R110 cleavage fluorescence; inhibition, % at 12.5 µM; AID 686996; 350,000 tested, 0.53% active; P55212;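 active = mean inhibition across replicates at least about 35%, with every replicate also reaching that limit, limit read from the data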
# NSD2 inh = inhibitors of human histone methyltransferase NSD2. O96028. NSD2 peptide methylation, AlphaScreen, 120 min. inhibition, % at 12.5 µM. 310,000 tested, 0.54% active. AID 743445; in the data active = inhibition above about 50%
# SIRT5 inh = blocks human SIRT5 desuccinylation of peptide. Q9NXA8. Purified SirT5, succinyl-peptide AMC, trypsin-coupled fluorescence. inhibition, % at 15 µM. 330,000 tested, 1.1% active. AID 652115; in the data active = inhibition above about 15%
# Target sequence (Q9NXA8 whole entry, looked up): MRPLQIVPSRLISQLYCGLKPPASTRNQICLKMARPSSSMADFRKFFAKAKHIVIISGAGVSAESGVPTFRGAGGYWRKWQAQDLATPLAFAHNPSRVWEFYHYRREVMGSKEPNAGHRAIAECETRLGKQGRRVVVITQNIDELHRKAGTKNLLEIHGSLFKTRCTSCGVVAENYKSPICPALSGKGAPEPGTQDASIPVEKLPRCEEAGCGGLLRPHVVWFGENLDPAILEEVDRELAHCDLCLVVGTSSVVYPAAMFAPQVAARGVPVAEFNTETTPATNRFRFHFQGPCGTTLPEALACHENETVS
# UCH37 DUB inh = blocks the human deubiquitinase UCH37 | Q9Y5K5 | inhibition, % (no concentration beside the values) | purified proteasome/UCH37, Ub-AMC cleavage fluorescence | 330,000 tested, 0.33% active | AID 588478;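 active = mean inhibition over replicate wells above about 20%, limit read from the data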
#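 Assay system: Proteasome-bound UCH37. Buffer or medium: pH 7.4 Tris-HCl (50 mM) with ovalbumin, ATP-MgCl2, DTT. Incubation: 30 min preincubation with enzyme, 25 min cleavage at room temperature. Measured by: fluorescence, ex 355 nm, em 460 nm. Read-out basis: percent inhibition. Control set: wells without proteasome as full block, compound-free enzyme plus substrate as uninhibited.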
# FGF22 binding = FGF22 (human) thermal shift binding; activity (Tm shift, normalised), % at 9.99 µM; AID 651658; recombinant FGF22 thermal shift, SYPRO orange fluorescence; percent of sucrose octasulfate shift, DMSO zero; 340,000 tested, 1.5% active;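 active = mean Tm shift, scaled 0 neutral to 100 positive control, at about 1.3% or above, every replicate too, limit read from the data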
# Target sequence (Q9HCT0 whole entry, looked up): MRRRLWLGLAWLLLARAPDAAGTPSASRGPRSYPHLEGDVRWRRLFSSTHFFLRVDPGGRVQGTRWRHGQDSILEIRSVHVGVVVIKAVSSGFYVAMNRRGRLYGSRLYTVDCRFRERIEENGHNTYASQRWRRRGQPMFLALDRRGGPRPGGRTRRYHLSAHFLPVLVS
# A number is an active result; 0 = inactive; - = not tested or not shown; ! = not confirmed by another sample.
SMILES,CASP6 VEID inh,NSD2 inh,SIRT5 inh,UCH37 DUB inh,FGF22 binding
O=C(COc1ccc(S(=O)(=O)NC2CCCCC2)cc1Cl)NCc1ccc2c(c1)OCO2,40,0,0,0,0
CN(C)CC(=O)Nc1ccc2c(c1)[C@H]1C[C@@H](CC(=O)NC3CCCCC3)O[C@@H](CO)[C@H]1O2,0,-,0,-,0
C[C@@H](O)C#Cc1ccc2c(c1)O[C@@H](CN(C)Cc1ccc(-c3ccccc3)cc1)[C@@H](C)CN([C@@H](C)CO)S2(=O)=O,0,-,0,-,0
COC(=O)Cc1cc(=O)n(-c2nc3ccccc3[nH]2)[nH]1,44.1,0,0,0,0
N#C/C(=C\c1ccc(O)c([N+](=O)[O-])c1)c1nc2ccccc2s1,0,0,0,0,0
COC(=O)C(c1ccccc1)C(CC(=O)c1ccccc1)c1ccccc1 (configuration not stated),-,0,0,-,0
C[C@@H]1CCCCO[C@@H](CN(C)CC2CCCCC2)[C@@H](C)CN([C@@H](C)CO)C(=O)c2cc(NC(=O)Nc3cccc4ccccc34)ccc2O1,0,-,0,-,1.5
N#C/C(=C\c1ccc(N2CCOCC2)o1)C(=O)NCCc1ccccc1,0,0,0,0,0
Clc1cccc(Cc2c(-c3cccc(Br)c3)nc3c4ccccc4ccn23)c1,0,-,-,-,43
C[C@@H]1CN([C@@H](C)CO)C(=O)c2cc(N(C)C)ccc2O[C@H]1CN(C)C(=O)Nc1ccc2c(c1)OCO2,0,-,0,-,0
CCC(=O)N1[C@H](CO)[C@@H](c2ccccc2)[C@@H]1CN(C)C(=O)c1cccc(F)c1,0,-,0,-,0
CO[C@H]1CN(C)C(=O)c2ccc(NS(=O)(=O)c3ccc(C)cc3)cc2OC[C@@H](C)N(Cc2nccs2)C[C@@H]1C,0,-,0,-,0
CCOC(=O)C1=CCN(S(=O)(=O)c2ccc(Br)cc2)C1c1cccc(C)c1 (configuration not stated),0,-,-,-,0
CCCC#Cc1ccc([C@H]2[C@@H](C#N)N(S(=O)(=O)c3cccc(F)c3)[C@H]2CO)cc1,0,-,0,-,-
COc1ccccc1C#Cc1ccc([C@H]2[C@H](CO)N3CCCCN(C(=O)C4CCCC4)C[C@@H]23)cc1,0,-,16.9,-,0
NNC(=O)c1sc(-c2ccccc2)cc1N,0,0,0,0,43.9
Cc1nnc(SCC(=O)N2CCCC(C(=O)c3ccc(Cl)cc3)C2)o1 (configuration not stated),0,0,0,0,43.4
CC(C)CC#Cc1ccc2c(c1)O[C@@H](CN(C)C(=O)NC1CCCC1)[C@@H](C)CN([C@@H](C)CO)S2(=O)=O,0,-,16,-,0
O=C(NC1CCCCC1)C(c1ccccn1)N(C(=O)c1csnn1)C1CCCCC1 (configuration not stated),0,0,15,0,-
C[C@@H]1CN([C@@H](C)CO)C(=O)c2cccc(N(C)C)c2O[C@@H]1CN(C)Cc1ccccc1,0,-,23,-,0
O=C(NC1CCCC1)C(c1ccccc1)N(C(=O)c1csnn1)C1CCCC1 (configuration not stated),0,0,0,0,0
Cc1ccccc1-c1nc(CS(=O)(=O)CC(=O)NCCN2CCCC2)c(C)o1,36,-,0,0,0
Nn1c(SCc2cccc(Oc3ccccc3)c2)nnc1C(F)(F)F,0,0,0,0,43
C=CCOc1ccc(C(c2c(C(=O)O)[nH]c3ccccc23)c2c(C(=O)O)[nH]c3ccccc23)cc1,48,0,0,0,0
CC(NC(=O)C1CCCC1)c1ccccc1 (configuration not stated),0,0,0,-,0
SMILES,CASP6 VEID inh,NSD2 inh,SIRT5 inh,UCH37 DUB inh,FGF22 binding
O=C(CSc1nc2ccccc2[nH]1)Nc1cccc(S(=O)(=O)N2CCOCC2)c1,0,0,0,0,1.8
CC(C)C#Cc1ccc2c(c1)O[C@H](CN(C)Cc1ccccc1)[C@@H](C)CN([C@@H](C)CO)S2(=O)=O,0,-,0,-,0
COc1ccccc1NC(=O)N1CCCCN2[C@@H](CO)[C@H](c3ccc(-c4ccccc4)cc3)[C@@H]2C1,0,-,0,-,0
COc1ccc(C2C3(C#N)C(N)=NC(OC)(OC)C23C#N)cc1 (configuration not stated),0,-,18,-,0
C[C@@H]1CN([C@H](C)CO)S(=O)(=O)c2ccc(/C=C/c3ccccc3)cc2O[C@H]1CN(C)C(=O)Nc1ccc(F)cc1,0,-,0,-,0
COCC1CCN(Cc2nc(-c3ccc(OC)cc3)no2)CC1,0,-,0,0,43
O=C(Cc1ccc([N+](=O)[O-])cc1)Nc1cc(C(F)(F)F)cc(C(F)(F)F)c1,0,0,0,-,0
CCOc1c(Br)cc(Br)cc1/C=C1\SC(N)=NC1=O,0,0,15,0,0
COC(=O)CCC(=O)OC1(C)C(=O)C=C2C=C(C3CC3)N(CCCOC(C)C)C=C2C1=O (configuration not stated),-,-,-,0,-
CC(C)(C)NC(=O)NC(=O)COC(=O)COc1ccc2c(c1)CCC2,-,0,-,20,-
C[C@@H]1CN([C@@H](C)CO)S(=O)(=O)c2ccc(-c3ccc(C#N)cc3)cc2O[C@@H]1CN(C)Cc1ccccn1,44.7!,-,0,-,0
O=C(c1cc2cc([N+](=O)[O-])ccc2oc1=O)N1CCOCC1,0,0,0,0,43
CC1=C(C#N)C(=O)NC(=O)/C1=C\c1ccc(-c2cc(C)c(C)cc2[N+](=O)[O-])o1,-,-,17,20,1.6
COc1ccc(NC(=O)Nc2ccc3c(c2)C(=O)N([C@H](C)CO)C[C@@H](C)[C@@H](CN(C)C(=O)Nc2ccc(OC)cc2)O3)cc1,0,-,0,-,0
C[C@H](CO)N1C[C@H](C)[C@H](CN(C)Cc2cccc(C(F)(F)F)c2)Oc2ncc(C#Cc3ccc(F)cc3)cc2C1=O,0,-,0,-,0
CCNC(=S)N(CCN(C)C)Cc1cc2cc(OCC)ccc2[nH]c1=O,0,0,0,0,44
C[C@@H]1CN([C@@H](C)CO)C(=O)c2cccc(NS(=O)(=O)c3ccc(Cl)cc3)c2O[C@@H]1CN(C)C,0,-,0,-,0
CC(C)N1CCN(Cc2ccc3c(c2)Cc2ccccc2-3)CC1CCO (configuration not stated),0,0,0,0,42.9
CN(c1ccc(OCC(=O)Nc2cc(Cl)ccc2C(=O)O)cc1)S(=O)(=O)c1ccc(F)cc1,36,0,0,0,0
CCN=C1S/C(=C/c2ccc(-c3ccc(Cl)cc3C(=O)O)o2)C(=O)N1CC,35.9,0,0,0,0
CCOc1ccccc1NC(=O)c1cc(C(=O)c2cc(Br)ccc2O)coc1=N,0,0,0,0,44.6
Cc1nnc(SCC(=O)N2CCN(C(=O)c3ccco3)CC2)n1-c1ccccc1,0,0,0,0,43.5
COc1cccc(C(=O)Nc2cc(S(=O)(=O)N3CCCCC3)ccc2OC)c1,0,0,0,0,43.4
COc1ccc(-c2ccc3c(c2)O[C@@H](CN(C)CC2CCOCC2)[C@H](C)CN([C@H](C)CO)S3(=O)=O)cc1,0,-,0,-,0
COCCN1C(=O)N[C@@H](c2ccccc2)[C@@H](C(=O)OC)[C@H]1C,0,-,0,22,0
